Measurements: ChEMBL document CHEMBL2424587, “Antiproliferative activity of abietane diterpenoids against human tumor cells” (J Nat Prod, 2013)
Calls of active or inactive are those of the source. No cut-off for these calls is given here.

What was measured:
HL-60 [1] = assay: Induction of apoptosis in human HL60 cells assessed as nuclear chromatin fragmentation after 6 hrs by Hoechst 33258 staining-based fluorescence microscopy; type: functional, cell-based
MOLT-3 = assay: Cytotoxicity against human MOLT3 cells after 72 hrs by MTT assay; type: functional, cell-based; details: MOLT-3, 72 h
Outline: (§1)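 MTT assay: 1 × 10^4 exponentially growing cells per well incubated 72 h over a range of compound concentrations; MTT 0.5 mg/mL for 4 h at 37 °C, then 10% SDS in 0.05 M HCl overnight at room temperature in the dark; absorbance at 570 nm. Leukemia and SK-MEL-1 lines grown in RPMI 1640, MCF-7 in DMEM, both with 10% heat-inactivated FBS. IC50 given as mean ± SEM of 3–5 independent experiments, each in triplicate.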

HL-60 [2] = assay: Induction of apoptosis in human HL60 cells assessed as release of Smac/DIABLO to cytosolic fraction by Western blotting analysis; type: functional, cell-based
HL-60 [3] = assay: Induction of apoptosis in human HL60 cells assessed as hypodiploid cells at 3 uM by flow cytometry; type: functional, cell-based; details: TDE = time-dependent effect
HL-60 [4] = assay: Induction of apoptosis in human HL60 cells assessed as hypodiploid cells at 3 uM after 24 hrs by flow cytometry (reference value: 4.4 +/- 0.8%); type: functional
PBMC = assay: Cytotoxicity against human PBMC cells up to 3 uM after 24 hrs by MTT assay; type: cell-based
Outline: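 PBMC from heparinized blood of healthy volunteers, isolated on Ficoll-Paque, cultured in parallel with HL-60 cells for 24 h at the stated concentrations; viability measured by MTT; Student's t-test versus untreated control.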

HL-60 [5] = assay: Cell cycle arrest in human HL60 cells assessed as accumulation at S phase at 3 uM after 24 hrs by […]propidium iodide staining-based flow cytometry (reference value: 32%); type: functional
HL-60 [6] = assay: Induction of apoptosis in human HL60 cells assessed as procaspase-6 cleavage at 3 uM after 24 hrs by immunoblotting analysis; type: functional, cell-based
Outline: (§2)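 HL-60 cells treated 24 h with 3 μM; immunoblots of lysates probed with antibodies that recognize both pro-caspases and cleaved caspases, and for PARP.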

MCF7 = assay: Cytotoxicity against human MCF7 cells after 72 hrs by MTT assay; type: functional, cell-based; details: MCF7, 72 h; outline: as §1
HL-60 [7] = assay: Induction of ROS-mediated cell death in human HL60 cells preincubated for 2 hrs in presence of NAC; type: functional, cell-based
Outline: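 Antioxidant test in HL-60 cells: NAC 10 mM added with the diterpene, or NAC and diterpene preincubated together for 2 h before addition to cells; cell death then measured.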

HL-60 [8] = assay: Induction of apoptosis in human HL60 cells assessed as reduction in mitochondrial membrane potential at 3 uM after 24 hrs by JC-1 staining-based flow cytometry; type: functional, cell-based
Outline: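 ΔΨm in HL-60 cells after 24 h at 3 μM assessed by JC-1 fluorescence on flow cytometry; two separate experiments, each in triplicate.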

HL-60 [9] = assay: Induction of apoptosis in human HL60 cells assessed as reduction in mitochondrial membrane potential at 3 uM after 24 hrs by JC-1 staining-based flow cytometry in presence of cyclosporin A; type: functional, cell-based
Outline: (§3)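 HL-60 cells exposed to 3 μM diterpene for 24 h alongside permeability transition pore inhibitors cyclosporin A (25 μM, 24 h) or bongkrekic acid (25−50 μM, 24 h). Apoptosis was scored by flow cytometry. Mitochondrial membrane potential was read by JC-1 fluorescence on flow cytometry.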

HL-60 [10] = assay: Induction of apoptosis in human HL60 cells assessed as release of cytochrome c to cytosolic fraction by Western blotting analysis; type: functional, cell-based
HL-60 [11] = assay: Cytotoxicity against human HL60 cells overexpressing neomycin-resistant gene after 72 hrs by MTT assay; type: functional, cell-based
HL-60 [12] = assay: Induction of apoptosis in human HL60 cells assessed as hypodiploid cells after 24 hrs by flow cytometry in presence of caspase-8 inhibitor Z-IETD-FMK; type: functional, cell-based
Outline: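 HL-60 cells pretreated 1 h with caspase inhibitor, then given diterpene for 24 h; hypodiploid cells counted by flow cytometry; mean ± SE of three independent experiments in triplicate.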

HL-60 [13] = assay: Cytotoxicity against human HL60 cells overexpressing Bcl-XL protein after 72 hrs by MTT assay; type: functional, cell-based; details: HL-60, 72 h
HL-60 [14] = assay: Cell cycle arrest in human HL60 cells assessed as accumulation at Sub-G1 phase at 3 uM after 24 hrs by […]propidium iodide staining-based flow cytometry (reference value: 4%); type: functional
HL-60 [15] = assay: Induction of apoptosis in human HL60 cells assessed as procaspase-8 cleavage at 3 uM after 24 hrs by immunoblotting analysis; type: functional, cell-based; outline: as §2
HL-60 [16] = assay: Induction of apoptosis in human HL60 cells assessed as DNA fragmentation at 3 uM after 24 hrs by […]; type: functional, cell-based
HL-60 [17] = assay: Induction of apoptosis in human HL60 cells assessed as PARP cleavage at 3 uM after 24 hrs by immunoblotting analysis; type: functional, cell-based; outline: as §2
HL-60 [18] = assay: Induction of apoptosis in human HL60 cells assessed as reduction in mitochondrial membrane potential at 3 uM after 24 hrs by JC-1 staining-based flow cytometry in presence of bongkrekic acid; type: functional, cell-based; outline: as §3
HL-60 [19] = assay: Induction of apoptosis in human HL60 cells using DEVD-pNA as substrate assessed as caspase-3/7 activation at 3 uM after 24 hrs relative to control; type: functional
Outline: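 HL-60 cells treated with 3 μM diterpene for 24 h. Lysates were assayed for cleavage of chromogenic tetrapeptide substrates DEVD-pNA (caspase-3/7), IETD-pNA (caspase-8) and LEHD-pNA (caspase-9). Activity is expressed as n-fold over untreated control. Mean ± SE of three independent experiments, each in triplicate.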

HL-60 [20] = assay: Induction of apoptosis in human HL60 cells assessed as early apoptotic cells at 3 uM after 24 hrs by AnnexinV-FITC/propidium iodide staining-based flow cytometry (reference value: 1.6%); type: functional
Outline: (§4)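 HL-60 cells given 3 μM for 24 h, stained with annexin V-FITC and propidium iodide, and analysed by flow cytometry; annexin+/PI− cells scored as early apoptotic and double-positive cells as late; three separate experiments.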

HL-60 [21] = assay: Cytotoxicity against human HL60 cells after 72 hrs by MTT assay; type: functional, cell-based; details: HL-60, 72 h; outline: as §1
HL-60 [22] = assay: Induction of apoptosis in human HL60 cells assessed as externalization of phosphotidylserine at 3 uM after 24 hrs by AnnexinV-FITC/propidium iodide staining-based flow cytometry; type: functional, cell-based; outline: as §4
SK-MEL-1 = assay: Cytotoxicity against human SK-MEL-1 cells after 72 hrs by MTT assay; type: functional, cell-based; details: SK-MEL-1, 72 h; outline: as §1
HL-60 [23] = assay: Induction of apoptosis in human HL60 cells assessed as nuclear chromatin condensation after 6 hrs by Hoechst 33258 staining-based fluorescence microscopy; type: functional, cell-based
HL-60 [24] = assay: Induction of apoptosis in human HL60 cells assessed as procaspase-9 cleavage at 3 uM after 24 hrs by immunoblotting analysis; type: functional, cell-based; outline: as §2
HL-60 [25] = assay: Induction of apoptosis in human HL60 cells assessed as release of AIF to cytosolic fraction by Western blotting analysis; type: functional, cell-based
HL-60 [26] = assay: Induction of apoptosis in human HL60 cells at 3 uM after 24 hrs by flow cytometry in presence of Z-VAD-FMK; type: functional, cell-based
Outline: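 HL-60 cells pretreated with pancaspase inhibitor Z-VAD-FMK (100 μM), then given diterpene (3 μM) for 24 h. Hypodiploid (sub-G1) apoptotic cells were counted by flow cytometry. Mean ± SE of three independent experiments, each in triplicate.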

SMILES | Activity (HL-60 [1]) | IC50 (MOLT-3) [µM] | Activity (HL-60 [2]) | Activity (HL-60 [3]) | Activity (HL-60 [4]) [%] | Activity (PBMC) | Activity (HL-60 [5]) [%] | Activity (HL-60 [6]) | IC50 (MCF7) [µM] | Activity (HL-60 [7]) | Activity (HL-60 [8]) | Activity (HL-60 [9]) | Activity (HL-60 [10]) | Activity (HL-60 [11]) | Activity (HL-60 [12]) | IC50 (HL-60 [13]) [µM] | Activity (HL-60 [14]) [%] | Activity (HL-60 [15]) | Activity (HL-60 [16]) | Activity (HL-60 [17]) | other results
CC(=O)O[C@H]1C2=C(C(=O)C(OC(=O)c3ccccc3)=C(C(C)C)C2=O)[C@@]2(C)CCCC(C)(C)[C@@H]2[C@@H]1OC(=O)c1ccccc1 | Active | 6.9 | Active | tde | 48 | Non-toxic | 16 | Active | 25.5 | inactive | Active | Active | Active | Active | inactive | 1.1 | 40 | Active | Active | Active | Activity (HL-60 [18]): Active; fold change (FC) (HL-60 [19]): 2; Activity (HL-60 [20]): 20.7%; IC50 (HL-60 [21]): 3.6 µM; Activity (HL-60 [22]): Active; IC50 (SK-MEL-1): 3.1 µM; Activity (HL-60 [23]): Active; Activity (HL-60 [24]): Active; Activity (HL-60 [25]): Active; Activity (HL-60 [26]): Active
CC(=O)O[C@H]1C2=C(C(=O)C(OC(=O)c3ccc(Cl)cc3)=C(C(C)C)C2=O)[C@@]2(C)CCCC(C)(C)[C@@H]2[C@@H]1O | Active | 1.4 | Active | tde | 40.4 | Non-toxic | 23 | inactive | 2.9 | inactive | Active | Active | Active | Active | Active | 2.2 | 32 | Active | Active | Active | Activity (HL-60 [18]): Active; fold change (FC) (HL-60 [19]): 2; Activity (HL-60 [20]): 28.8%; IC50 (HL-60 [21]): 2.4 µM; Activity (HL-60 [22]): Active; IC50 (SK-MEL-1): 4 µM; Activity (HL-60 [23]): Active; Activity (HL-60 [24]): Active; Activity (HL-60 [25]): Active; Activity (HL-60 [26]): Active
COc1ccc(C(=O)OC2=C(C(C)C)C(=O)C3=C(C2=O)[C@@]2(C)CCCC(C)(C)[C@@H]2[C@H](O)[C@H]3OC(C)=O)cc1 | Active | 1.5 | Active | tde | 34.5 | Non-toxic | 21 | inactive | 3.1 | inactive | Active | Active | Active | Active | Active | 2.9 | 28 | Active | Active | Active | Activity (HL-60 [18]): Active; fold change (FC) (HL-60 [19]): 2; Activity (HL-60 [20]): 30.2%; IC50 (HL-60 [21]): 2.7 µM; Activity (HL-60 [22]): Active; IC50 (SK-MEL-1): 7.2 µM; Activity (HL-60 [23]): Active; Activity (HL-60 [24]): Active; Activity (HL-60 [25]): Active; Activity (HL-60 [26]): Active
